In ChEMBL document CHEMBL1137717, “Synthesis and in vitro antiproliferative activity of novel 1-benzhydrylpiperazine derivatives against human cancer cell lines” (Eur J Med Chem, 2009) one finds viability data, which are given here for 16 molecules.

One series deals with HT-29. Briefly: Cytotoxicity against human HT-29 cells assessed as cell survival at 100 uM after 24 hrs by MTT assay relative to control. In kind it is functional. Conditions: HT-29, 24 h, read-out: Survival. A digest of the protocol: (§1)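 Cells grown in DMEM with 10% FCS (HT-29 in McCoy's with 10% FCS), seeded in 96-well plates, and grown 48 h before dosing. Exposed to 100 µM final compound (0.1% DMSO) for 24 h at 37 °C. MTT 1 mg/ml in medium was added for 4 h, formazan dissolved in DMSO, and A570 read. Survival is relative to the 0.1% DMSO control (100%); triplicate, mean ± SD.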
For orientation: Tetrazolium assays rely on reduction of a dye to a coloured formazan, in cell work by metabolically active cells.

Series [1] can be described thus: Cytotoxicity against human NF103 cells assessed as cell survival at 100 uM after 24 hrs by MTT assay relative to control. The conditions noted are these: read-out: Survival. It is filed as cell-based. In short, it runs like this: as §1
In another series the test system is MCF7. The experiment in a line: Cytotoxicity against human MCF7 cells assessed as cell survival at 100 uM after 24 hrs by MTT assay relative to control. In kind it is functional. The conditions noted are these: MCF7, 24 h, read-out: Survival. In short, it runs like this:
as §1

In the next series the test system is HeLa. The experiment in a line: Cytotoxicity against human HeLa cells assessed as cell survival at 100 uM after 24 hrs by MTT assay relative to control. In kind it is functional. The conditions noted are these: read-out: Survival. In short, it runs like this:
as §1

A further series has as its system HepG2. Briefly: Cytotoxicity against human HepG2 cells assessed as cell survival at 100 uM after 24 hrs by MTT assay relative to control. It is filed as functional. The conditions noted are these: HepG2, 24 h, read-out: Survival. A digest of the protocol:
as §1

For `S=C(Nc1cccc(Cl)c1)N1CCN(C(c2ccccc2)c2ccccc2)CC1`, the viability at 100 µM with HT-29 came out at 69.3%; in the series on MCF7 it was 73.6%; in the series on HeLa, 69.8%; with HepG2, 69.5%. For the same molecule, in series [1], the viability at 24 h, 100 µM came to 56.8%.
With `S=C(Nc1ccc(Cl)cc1)N1CCN(C(c2ccccc2)c2ccccc2)CC1`, the viability at 100 µM with HT-29 amounted to 73.8%; in the series with MCF7, 66.9%; in the series with HeLa it was 73.9%; in the series on HepG2, 66.2%. The viability at 24 h, 100 µM in series [1] amounted to 54.8%.
As to `Fc1ccc(NC(=S)N2CCN(C(c3ccccc3)c3ccccc3)CC2)cc1`, the viability at 100 µM came out at 47.4% with HT-29, 43.9% in the series on MCF7, 48.4% in the series with HeLa and 45.4% with HepG2. For the same molecule, the viability at 24 h, 100 µM in series [1] came out at 52.7%.
In the same order, the values of `O=C(N1CCCC1)N1CCN(C(c2ccccc2)c2ccccc2)CC1` are 70.2%, 71.4%, 64.2%, 66.2% and 54%.
Consider `O=C(C1CC1)N1CCN(C(c2ccccc2)c2ccccc2)CC1`, for which the viability at 100 µM in the series with HT-29 stood at 72%; in the series on MCF7, 61%; with HeLa it was 70.3%; in the series with HepG2, 62.9%. Also, the viability at 24 h, 100 µM in series [1] worked out at 55.1%.
In the case of `O=S(=O)(c1ccccc1)N1CCN(C(c2ccccc2)c2ccccc2)CC1`, the viability at 100 µM with HT-29 came out at 69.3%; with MCF7 it was 68.1%; with HeLa, 61.9%; with HepG2, 66.2%. Moreover, in series [1], the viability at 24 h, 100 µM came to 57.4%.
On to `O=S(=O)(CC(F)(F)F)N1CCN(C(c2ccccc2)c2ccccc2)CC1`, for which the viability at 100 µM in the series on HT-29 worked out at 43.6%; in the series with MCF7 it was 41.1%; in the series with HeLa it was 47.7%; with HepG2, 47.8%. Besides, the viability at 24 h, 100 µM in series [1] was determined as 54.9%.
For the molecule `O=C(N1CCOCC1)N1CCN(C(c2ccccc2)c2ccccc2)CC1`, the viability at 100 µM with HT-29 was determined as 63.4%; in the series on MCF7, 68.7%; with HeLa it was 53.9%; with HepG2, 61.9%. Also, in series [1], the viability at 24 h, 100 µM stood at 56.1%.
Turning to `COc1ccccc1NC(=S)N1CCN(C(c2ccccc2)c2ccccc2)CC1`, the viability at 100 µM stood at 62.1% in the series on HT-29, 54.5% in the series with MCF7, 56.8% with HeLa and 61% with HepG2. The viability at 24 h, 100 µM in series [1] is 59.7%.
Regarding `COc1cccc(NC(=S)N2CCN(C(c3ccccc3)c3ccccc3)CC2)c1`, the viability at 100 µM in the series on HT-29 was found to be 64.8%; with MCF7 it was 58.7%; with HeLa it was 72.8%; with HepG2, 64.5%. For the same molecule, the viability at 24 h, 100 µM in series [1] was 57.8%.
As to `S=C(Nc1ccc(Cl)cc1Cl)N1CCN(C(c2ccccc2)c2ccccc2)CC1`, the viability at 100 µM in the series with HT-29 was found to be 68.2%; in the series with MCF7, 45.6%; in the series with HeLa it was 45.5%; in the series on HepG2, 59.2%. Also, in series [1], the viability at 24 h, 100 µM was determined as 53.5%.
Turning to `CC1(C)C2CCC1(CS(=O)(=O)N1CCN(C(c3ccccc3)c3ccccc3)CC1)C(=O)C2` (stereo not given), the viability at 100 µM in the series on HT-29 was found to be 79.2%; in the series on MCF7 it was 61.7%; in the series with HeLa, 65.2%; in the series with HepG2 it was 72.6%. Moreover, the viability at 24 h, 100 µM in series [1] is 60.4%.
On the same counts, the results for `COc1ccc(NC(=S)N2CCN(C(c3ccccc3)c3ccccc3)CC2)cc1` are 55.6%, 63.7%, 66%, 48.8% and 55.9%.
On the same counts, the results for `S=C(Nc1ccccc1Cl)N1CCN(C(c2ccccc2)c2ccccc2)CC1` are 70.8%, 69.8%, 63.1%, 71.8% and 59.1%.
Regarding `O=C(c1ccno1)N1CCN(C(c2ccccc2)c2ccccc2)CC1`, the viability at 100 µM in the series on HT-29 turned out to be 47.5%; in the series with MCF7, 44.2%; in the series with HeLa it was 46.8%; in the series with HepG2 it was 46.1%. The viability at 24 h, 100 µM in series [1] amounted to 58.6%.
On to `O=S(=O)(c1ccc(Cl)cc1F)N1CCN(C(c2ccccc2)c2ccccc2)CC1`, for which the viability at 100 µM was determined as 76.3% with HT-29, 64% with MCF7, 61.9% in the series with HeLa and 70.1% in the series with HepG2. Moreover, the viability at 24 h, 100 µM in series [1] came to 61%.
